Data on 18 molecules can be found in ChEMBL document CHEMBL1124558, “Differential effects of a series of hydroxamic acid derivatives on 5-lipoxygenase and cyclooxygenase from neutrophils and 12-lipoxygenase from platelets and their in vivo effects on inflammation and anaphylaxis” (J Med Chem, 1989).

The target of experiment [1] is T1, Polyunsaturated fatty acid 5-lipoxygenase (Homo sapiens, UniProt P09917).
T1 sequence (P09917 whole entry): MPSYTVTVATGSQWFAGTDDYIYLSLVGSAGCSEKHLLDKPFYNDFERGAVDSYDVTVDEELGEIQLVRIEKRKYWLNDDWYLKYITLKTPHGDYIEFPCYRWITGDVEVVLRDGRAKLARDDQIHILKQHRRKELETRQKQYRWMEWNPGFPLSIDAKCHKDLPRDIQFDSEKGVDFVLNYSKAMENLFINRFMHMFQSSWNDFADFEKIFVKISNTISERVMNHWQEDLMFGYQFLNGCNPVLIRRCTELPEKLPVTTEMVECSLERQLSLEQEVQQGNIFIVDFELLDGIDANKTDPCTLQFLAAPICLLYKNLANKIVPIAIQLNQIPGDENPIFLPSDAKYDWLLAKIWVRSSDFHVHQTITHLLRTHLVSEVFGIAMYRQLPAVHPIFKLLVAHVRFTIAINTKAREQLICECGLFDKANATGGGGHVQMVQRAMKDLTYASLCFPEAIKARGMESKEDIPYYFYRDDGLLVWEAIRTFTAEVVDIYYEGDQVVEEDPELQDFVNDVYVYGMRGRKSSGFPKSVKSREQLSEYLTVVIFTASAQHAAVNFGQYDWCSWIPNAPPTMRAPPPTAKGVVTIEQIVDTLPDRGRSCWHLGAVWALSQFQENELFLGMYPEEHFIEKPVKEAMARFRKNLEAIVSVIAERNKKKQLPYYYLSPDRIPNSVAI
The experiment can be described thus: In vitro inhibition of polymorphonuclear leukocyte derived human 5-lipoxygenase. Summed up: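 PMNs from venous blood of healthy volunteers, isolated by dextran sedimentation and Percoll gradient (>90% pure) and held in Ca/Mg PBS with 1 mg/mL glucose and 1 μM indomethacin. Challenged with calcium ionophore and [14C]arachidonic acid for 3 min. 5-HETE measured by TLC and scintillation counting; IC50 read graphically.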

Experiment [2] deals with T2, Polyunsaturated fatty acid 5-lipoxygenase (Rattus norvegicus, UniProt P12527).
T2 sequence (P12527 whole entry): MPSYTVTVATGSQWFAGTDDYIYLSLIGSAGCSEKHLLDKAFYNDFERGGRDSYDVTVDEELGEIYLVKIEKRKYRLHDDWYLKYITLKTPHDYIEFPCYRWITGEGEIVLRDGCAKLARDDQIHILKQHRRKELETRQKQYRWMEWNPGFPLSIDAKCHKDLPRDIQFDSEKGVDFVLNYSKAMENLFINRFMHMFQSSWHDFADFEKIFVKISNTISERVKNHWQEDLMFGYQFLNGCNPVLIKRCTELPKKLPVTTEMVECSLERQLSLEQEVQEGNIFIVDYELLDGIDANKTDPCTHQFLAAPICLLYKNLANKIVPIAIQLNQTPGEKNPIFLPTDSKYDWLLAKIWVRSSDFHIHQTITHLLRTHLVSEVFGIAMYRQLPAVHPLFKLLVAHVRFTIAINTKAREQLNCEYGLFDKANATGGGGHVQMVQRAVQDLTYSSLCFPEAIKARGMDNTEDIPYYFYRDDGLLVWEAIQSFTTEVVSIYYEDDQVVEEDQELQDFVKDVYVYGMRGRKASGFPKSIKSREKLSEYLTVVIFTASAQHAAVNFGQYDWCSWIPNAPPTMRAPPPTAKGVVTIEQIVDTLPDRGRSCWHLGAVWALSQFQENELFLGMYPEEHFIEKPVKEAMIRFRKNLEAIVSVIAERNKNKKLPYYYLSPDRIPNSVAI
The experiment can be described thus: In vitro inhibition of rat polymorphonuclear leukocyte 5-lipoxygenase. Summed up:
(§1)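 Intact glycogen-elicited peritoneal PMNs pooled from 4–5 Sprague-Dawley rats (250 g), preincubated 5 min at 30 °C with compound in DMSO (≤0.1% final) plus 1 μM indomethacin. Challenge with [14C]arachidonic acid (4 μM) and A23187 (0.8 μM) for 3 min. Extraction, TLC, 5-HETE by scintillation counting.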

The target in experiment [3] is T3, Cyclooxygenase (Rattus norvegicus) (UniProt P35355+Q63921). Kind of experiment: Inhibition of Prostaglandin G/H synthase in rat polymorphonuclear leukocytes. The class given is cell-based. On the set-up: concentration or dose not given beside the values. The note with it: concentration not given here. Summed up:
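Homogenate of glycogen-elicited rat peritoneal PMNs in 0.1 M Tris-HCl pH 8.2 with 10 μM NDGA, preincubated 5 min at 37 °C with compound (≤0.1% DMSO). [14C]arachidonic acid (8 μM) added with 4 mM glutathione and epinephrine; 10 min reaction. TxB2 and PGF2α separated by TLC and counted.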

For experiment [4], the system named is Mus musculus. Kind of experiment: In vivo inhibition of mouse ear inflammation. The class given is functional. On the set-up: concentration or dose not given beside the values. Summed up: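 Compound or ethanol vehicle applied topically to one ear of male DBA/2J mice 60 min before arachidonic acid (2 mg/ear). […] Groups of 5 mice.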
Experiment [5] deals with T3, Cyclooxygenase (Rattus norvegicus). Kind of experiment: In vitro inhibitory activity against rat polymorphonuclear leukocyte Prostaglandin G/H synthase at 100 uM. The class given is protein assay. Summed up: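 Glycogen-elicited peritoneal PMNs from Sprague-Dawley rats were homogenized at 0 °C in 0.1 M Tris-HCl pH 8.2 with 10 μM NDGA. Compound (DMSO ≤0.1%) was preincubated 5 min at 37 °C, then 8 μM [14C]arachidonic acid with 4 mM glutathione and epinephrine was added for 10 min. TxB2 and PGF2α were measured by TLC and scintillation counting.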

For experiment [6], the system named is Cavia porcellus. Kind of experiment: In vivo inhibitory activity against guinea pig systemic anaphylaxis when administered a compound dose (200 mg/kg) perorally. The note with it: po. The class given is functional. Summed up:
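Male Hartley guinea pigs sensitised ip with ovalbumin (2.7 mg/kg) plus LPS adjuvant, then challenged 2 weeks later with 1% ovalbumin aerosol for 30 s. Pretreated with pyrilamine, indomethacin and propranolol 20 min before challenge. Compound given in PEG 400 1 h before challenge.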

Experiment [7] has as its target T4, Arachidonate 12-lipoxygenase (Rattus norvegicus) (UniProt Q02759).
T4 sequence (whole entry): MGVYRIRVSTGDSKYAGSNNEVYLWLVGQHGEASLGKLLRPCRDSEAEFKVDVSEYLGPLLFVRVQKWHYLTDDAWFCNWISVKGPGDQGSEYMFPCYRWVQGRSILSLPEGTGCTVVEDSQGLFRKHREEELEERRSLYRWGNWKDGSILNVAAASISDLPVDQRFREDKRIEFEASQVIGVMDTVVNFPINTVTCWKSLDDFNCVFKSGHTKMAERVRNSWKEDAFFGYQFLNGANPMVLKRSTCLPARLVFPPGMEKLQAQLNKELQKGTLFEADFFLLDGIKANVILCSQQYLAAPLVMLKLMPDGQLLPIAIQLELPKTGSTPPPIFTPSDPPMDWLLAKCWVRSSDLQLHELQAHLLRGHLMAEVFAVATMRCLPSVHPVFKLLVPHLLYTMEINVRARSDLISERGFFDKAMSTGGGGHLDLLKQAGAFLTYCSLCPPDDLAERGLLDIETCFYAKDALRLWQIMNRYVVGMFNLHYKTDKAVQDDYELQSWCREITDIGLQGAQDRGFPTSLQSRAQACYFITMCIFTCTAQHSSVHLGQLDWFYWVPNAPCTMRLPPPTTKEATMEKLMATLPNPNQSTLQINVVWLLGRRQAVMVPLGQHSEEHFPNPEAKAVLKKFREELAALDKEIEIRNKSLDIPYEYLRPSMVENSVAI
Kind of experiment: In vitro inhibitory activity against rat platelet 12-lipoxygenase at 100 uM. Summed up:
(§2)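 Cell-free cytosolic 12-lipoxygenase from Sprague-Dawley rat platelets (0.4 mg/mL), preincubated 5 min at 30 °C with compound in DMSO (≤0.1% final), 25 mM Tris pH 7.4, 1 μM indomethacin, 100 μM glutathione; reaction started with 6 μM [14C]arachidonic acid and quenched with citric acid/NDGA after 3 min. 12-HETE isolated by TLC and counted by scintillation; % inhibition, duplicate.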

The target in experiment [8] is T5, Polyunsaturated fatty acid 5-lipoxygenase (Rattus norvegicus) (UniProt P12527).
T5 sequence (whole entry): T2 sequence (P12527 whole entry)
The experiment can be described thus: In vitro inhibitory activity against polymorphonuclear leukocyte 5-lipoxygenase in rat cell at 10 uM. Summed up: as §1

Experiment [9] concerns the target T6, Polyunsaturated fatty acid 5-lipoxygenase (Homo sapiens) (UniProt P09917).
T6 sequence (whole entry): T1 sequence (P09917 whole entry)
The experiment can be described thus: In vitro inhibitory activity against polymorphonuclear leukocyte 5-lipoxygenase in human cell at 10 uM. Summed up: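 Human PMNs from venous blood of a healthy volunteer (EDTA) were purified by dextran sedimentation, a Percoll gradient and NH4Cl red-cell lysis (>90% pure). They were held in Ca/Mg PBS with 1 mg/mL glucose and 1 μM indomethacin, then challenged with A23187 (0.8 μM) and [14C]arachidonic acid (4 μM) for 3 min. 5-HETE was measured by TLC and scintillation counting.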

Experiment [10] has as its target T4, Arachidonate 12-lipoxygenase (Rattus norvegicus). Kind of experiment: In vitro inhibitory activity against rat platelet 12-lipoxygenase at 10 uM. Summed up:
as §2

For experiment [11], the target named is T5, Polyunsaturated fatty acid 5-lipoxygenase (Rattus norvegicus). Kind of experiment: In vitro inhibitory activity against polymorphonuclear leukocyte 5-lipoxygenase in rat cell at 1 uM. Summed up:
as §1

pIC50: −log10 of the molar value.

With `O=C(CCCCc1ccccc1)N(O)Cc1ccccc1`, the pIC50 (commonly the negative decadic logarithm of the IC50, by convention in mol/L) was 6.82 in experiment [1] and 7.30 in experiment [2]. Moreover, in [3], the inhibition (as a rule, the change of the read-out against control, counted positive when it falls) was 50%. In addition, the Inhibition (in general, the relative decrease from the control value, in per cent) in [4] was 52%.

In the case of `CN(O)C(=O)Cc1cccc(OCc2ccc3ccccc3n2)c1`, in experiment [5], the inhibition turned out to be 30%. In addition, the pIC50 in experiment [1] was 6.00; in experiment [2] it was 7.10. In experiment [4], this molecule displayed an Inhibition of 68%.

On to `CN(O)C(=O)CCCCc1ccccc1`, for which the inhibition in vivo – broadly, the share of the control response that was lost under treatment – at 200 mg/kg in experiment [6] was 9%. Further, the pIC50 was 6.60 in [1] and 6.96 in [2]. Further, the inhibition in experiment [3] was less than 10%. Besides, in [4], the Inhibition is recorded as 77%.

For `CCOC(=O)CCCN(O)C(=O)CCCc1ccccc1`, the pIC50 was 6.30 in [1] and 6.52 in [2]. In [3], this molecule showed an inhibition of 44%. Besides, the Inhibition in [4] was determined as 54%.

Take `O=C(O)CCCN(O)C(=O)CCCc1ccccc1`: the figures for the inhibition in experiment [7], in [8] and in experiment [3] were 15%, 1% and less than 10%, respectively. For the same molecule, the Inhibition in experiment [4] was 34%.

In the case of `O=C(Cc1ccc(OCc2ccccc2)cc1)N(O)CCCc1ccccc1`, the pIC50 in [1] was 6.22; in experiment [2], 6.30. This molecule registered an inhibition in experiment [3] of less than 10%. This molecule also displayed an Inhibition in experiment [4] of 12%.

Consider `CC(C)Cc1ccc(C(C)C(=O)N(Cc2ccccc2)OCc2ccccc2)cc1` (stereo unspecified), for which the inhibition in experiment [8] was less than 10%; in experiment [9] it was less than 10%; in [10], less than 10%; in experiment [3], 39%.

`COc1ccc(CCCC(=O)N(O)CCc2ccccc2)cc1` showed an inhibition in vivo at 200 mg/kg in [6] of 0%. Also, the results for the pIC50 in experiment [1] and in experiment [2] were 6.60 and 6.92, respectively. In addition, the Inhibition in experiment [4] worked out at 64%.

Regarding `CCC(Cc1ccccc1)N(O)C(=O)Cc1ccc(OCc2ccccc2)cc1` (stereo unspecified), the inhibition was less than 10% in experiment [7] and 44% in experiment [3]. Moreover, the pIC50 in experiment [1] is 5.52; in experiment [2], 5.60. In experiment [4], the Inhibition is on record as 38%.

In the case of `COc1ccc(CCCC(=O)N(C)O)cc1`, in experiment [6], 200 mg/kg produced 60% inhibition in vivo. Also, the pIC50 in [1] is 5.89; in [2] it was 6.52. In experiment [3], this molecule showed an inhibition of less than 10%. The Inhibition in [4] stood at 67%.

`COc1ccc(CC(=O)N(O)CCc2ccccc2)cc1`: the pIC50 in experiment [1] was 5.60; in experiment [2] it was 6.00. Besides, the inhibition in experiment [3] amounted to 48%. The molecule further returned an Inhibition in [4] of 51%.

Turning to `CC(C)Cc1ccc(C(C)C(=O)N(O)Cc2ccccc2)cc1` (stereo unspecified), the inhibition in experiment [5] amounted to 20%. Further, the pIC50 was 5.70 in [1] and 6.00 in experiment [2].

`O=C(COc1ccccc1)N(O)CCc1ccccc1` returned an inhibition in experiment [5] of 65%. Besides, the negative logarithm of the IC50 (pIC50) in [1] was 5.92; in [2], 6.00.

Consider `O=C(CCOc1ccccc1)N(O)CCc1ccccc1`, for which the inhibition in [5] turned out to be 18%. Moreover, the pIC50 in experiment [1] was 6.52; in [2], 6.60.

Regarding `O=C(Cc1ccc(OCc2ccccc2)cc1)NO`, the inhibition in experiment [11] came out at 3%; in [3], 16%.

The molecule `O=C(CCc1ccccc1)N(O)CCCc1ccccc1` yielded an inhibition in [5] of 15%. This molecule also gave an inhibition in vivo at 200 mg/kg in experiment [6] of 0%. The pIC50 in experiment [1] and in [2] was 7.00 throughout. Further, the Inhibition in experiment [4] is recorded as 67%.

Take `O=C(CCCc1ccccc1)N(O)Cc1ccccc1`: the inhibition in vivo at 200 mg/kg in experiment [6] stood at 0%. For the same molecule, the results for the pIC50 in [1] and in experiment [2] were 6.89 and 6.82, respectively. Also, the inhibition in [3] worked out at 18%. In [4], this molecule came in with an Inhibition of 51%.

Turning to `CC(C(=O)N(O)CCc1ccccc1)c1cccc(OCc2ccccc2)c1` (stereo unspecified), the pIC50 was 7.00 in experiment [1] and 6.52 in experiment [2]. Further, in experiment [3], the inhibition is less than 10%.
